{"source": "paper PMC8897028", "about": "(Acta Pharmaceutica Sinica. B, 2021)", "assay_type_in_all_cases": "cell-based", "key": {"hTRPV3": {"biological_target": "T1, hTRPV3 (Homo sapiens, UniProt Q8NET8)", "T1 sequence (Q8NET8 1-790)": "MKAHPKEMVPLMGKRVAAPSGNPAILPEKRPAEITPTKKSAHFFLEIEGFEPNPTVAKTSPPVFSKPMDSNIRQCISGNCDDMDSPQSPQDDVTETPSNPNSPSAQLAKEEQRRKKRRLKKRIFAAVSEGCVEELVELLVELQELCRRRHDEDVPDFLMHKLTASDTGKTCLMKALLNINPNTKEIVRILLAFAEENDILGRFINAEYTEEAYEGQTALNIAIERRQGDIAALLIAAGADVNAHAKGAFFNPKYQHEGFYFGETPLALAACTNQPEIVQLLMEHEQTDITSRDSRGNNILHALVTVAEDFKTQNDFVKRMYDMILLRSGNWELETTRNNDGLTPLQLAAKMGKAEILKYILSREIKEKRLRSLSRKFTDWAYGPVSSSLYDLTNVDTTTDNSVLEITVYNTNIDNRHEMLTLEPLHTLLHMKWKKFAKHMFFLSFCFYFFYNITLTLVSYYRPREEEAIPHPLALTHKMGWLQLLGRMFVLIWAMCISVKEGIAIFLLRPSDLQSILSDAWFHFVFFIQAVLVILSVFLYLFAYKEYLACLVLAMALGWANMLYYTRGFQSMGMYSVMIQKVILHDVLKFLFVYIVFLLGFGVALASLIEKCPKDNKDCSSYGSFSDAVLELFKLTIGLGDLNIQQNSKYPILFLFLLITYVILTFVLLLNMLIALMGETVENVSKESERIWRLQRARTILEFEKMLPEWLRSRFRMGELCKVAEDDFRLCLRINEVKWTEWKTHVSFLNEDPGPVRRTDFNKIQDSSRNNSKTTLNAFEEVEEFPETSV", "test": "whole-cell patch-clamp of hTRPV3 currents expressed in HEK293 cells", "details": "for inhibition of hTRPV3 channel current activated by 2-APB: compound 50 μmol/L, agonist 2-APB 50 μmol/L, n = 5; for Hill coefficient: inhibition of hTRPV3 currents evoked by 2-APB 50 μmol/L", "how_it_was_run": "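Whole-cell currents were recorded from hTRPV3-transfected HEK293 cells (EGFP-identified, 18 h post-transfection) at 22–24 °C. Cells were held at 0 mV and ramped from −100 to +100 mV over 500 ms every 2 s. Currents were activated by 50 μmol/L 2-APB; test compound was added at 50 μmol/L or at 0.01–100 μmol/L. Outward current at +80 mV was fitted to a Hill equation for IC50; n = 5–8.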"}, "hTRPA1": {"biological_target": "hTRPA1 (Homo sapiens, UniProt O75762)", "sequence (O75762 whole entry, the tested form may be a part)": "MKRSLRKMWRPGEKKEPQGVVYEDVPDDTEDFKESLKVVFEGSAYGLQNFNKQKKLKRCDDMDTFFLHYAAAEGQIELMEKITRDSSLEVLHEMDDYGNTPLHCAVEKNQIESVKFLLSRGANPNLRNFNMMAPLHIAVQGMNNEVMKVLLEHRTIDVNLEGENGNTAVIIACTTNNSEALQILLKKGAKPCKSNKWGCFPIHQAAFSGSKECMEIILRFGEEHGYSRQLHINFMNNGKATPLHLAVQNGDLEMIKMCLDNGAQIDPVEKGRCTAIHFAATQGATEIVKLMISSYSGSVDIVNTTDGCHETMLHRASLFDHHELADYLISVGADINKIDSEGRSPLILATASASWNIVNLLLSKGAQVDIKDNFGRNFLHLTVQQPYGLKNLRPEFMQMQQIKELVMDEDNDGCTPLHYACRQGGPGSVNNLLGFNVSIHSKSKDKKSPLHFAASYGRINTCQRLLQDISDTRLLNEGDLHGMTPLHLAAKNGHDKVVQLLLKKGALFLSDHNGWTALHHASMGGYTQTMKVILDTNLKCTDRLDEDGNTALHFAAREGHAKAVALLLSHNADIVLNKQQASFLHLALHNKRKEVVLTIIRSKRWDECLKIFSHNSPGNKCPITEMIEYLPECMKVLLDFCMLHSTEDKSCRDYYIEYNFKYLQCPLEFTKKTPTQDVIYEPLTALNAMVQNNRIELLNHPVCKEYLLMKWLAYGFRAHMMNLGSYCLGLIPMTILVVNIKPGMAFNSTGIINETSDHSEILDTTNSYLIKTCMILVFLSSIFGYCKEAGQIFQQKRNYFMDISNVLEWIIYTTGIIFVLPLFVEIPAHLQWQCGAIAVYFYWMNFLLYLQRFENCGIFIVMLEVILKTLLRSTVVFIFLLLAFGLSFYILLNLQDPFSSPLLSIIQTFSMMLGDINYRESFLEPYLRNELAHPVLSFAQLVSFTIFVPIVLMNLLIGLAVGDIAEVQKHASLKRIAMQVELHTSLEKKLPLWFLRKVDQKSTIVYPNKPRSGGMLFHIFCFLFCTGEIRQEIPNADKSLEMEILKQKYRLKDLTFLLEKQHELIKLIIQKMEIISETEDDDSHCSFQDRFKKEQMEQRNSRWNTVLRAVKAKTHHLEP", "test": "whole-cell patch-clamp of TRPA1 currents in HEK293 cells", "details": "compound 50 μmol/L; current evoked by AITC 300 μmol/L", "how_it_was_run": "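Human channel cDNAs were transiently transfected into HEK293 cells with Lipofectamine 2000. EGFP-positive cells were recorded whole-cell 18 h later at 22–24 °C with ~4.0 MΩ fire-polished pipettes. Cells were held at 0 mV with 500-ms ramps from −100 to +100 mV every 2 s. Test compound in perfusion solution was co-applied with agonist, and average current inhibition was summarised; n = 4–6.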"}, "mTRPV3 V662A": {"biological_target": "T2, mTRPV3 V662A (Mus musculus, UniProt Q8K424, V662A)", "T2 sequence (Q8K424 1-791 V662A)": "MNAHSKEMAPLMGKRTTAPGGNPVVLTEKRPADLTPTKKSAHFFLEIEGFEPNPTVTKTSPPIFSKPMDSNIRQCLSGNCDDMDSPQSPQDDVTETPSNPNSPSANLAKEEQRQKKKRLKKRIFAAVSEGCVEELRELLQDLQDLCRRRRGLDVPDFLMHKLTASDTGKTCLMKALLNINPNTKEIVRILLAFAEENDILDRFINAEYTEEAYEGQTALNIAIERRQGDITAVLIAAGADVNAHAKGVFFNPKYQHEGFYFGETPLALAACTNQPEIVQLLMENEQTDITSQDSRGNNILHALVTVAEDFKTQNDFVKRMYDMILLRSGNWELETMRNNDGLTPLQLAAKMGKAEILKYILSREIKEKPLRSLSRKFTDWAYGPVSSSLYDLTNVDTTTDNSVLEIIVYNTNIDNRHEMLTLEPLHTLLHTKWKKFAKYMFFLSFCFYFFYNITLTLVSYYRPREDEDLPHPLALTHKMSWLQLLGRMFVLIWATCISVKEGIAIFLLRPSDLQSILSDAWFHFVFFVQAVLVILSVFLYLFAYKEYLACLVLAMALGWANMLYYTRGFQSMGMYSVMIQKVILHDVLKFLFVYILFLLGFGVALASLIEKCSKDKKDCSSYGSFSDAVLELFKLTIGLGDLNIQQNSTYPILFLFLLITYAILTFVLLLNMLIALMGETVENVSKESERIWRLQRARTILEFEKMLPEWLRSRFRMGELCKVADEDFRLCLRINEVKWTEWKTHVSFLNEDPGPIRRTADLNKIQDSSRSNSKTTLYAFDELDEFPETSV", "test": "whole-cell patch-clamp of mTRPV3 V662A mutant in HEK293 cells", "details": "compound 50 μmol/L; 2-APB; compared with WT mTRPV3", "how_it_was_run": "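Mouse Trpv3 point mutants were made by site-directed mutagenesis, sequence-verified, and transiently expressed in HEK293 cells alongside wild-type mTRPV3. Whole-cell ramp recordings (−100 to +100 mV, 500 ms, holding 0 mV) were made at 22–24 °C. Currents were activated by 2-APB, and inhibition by 50 μmol/L test compound in the presence of 2-APB was compared with wild type; n = 3–8.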"}}}
{"smiles": "O=C(/C=C/c1ccc(O)c(O)c1)O[C@@H]1C[C@](O)(C(=O)O)C[C@@H](OC(=O)/C=C/c2ccc(O)c(O)c2)[C@H]1O", "note": "[IAA, isochlorogenic acid A]", "values": [{"measurement": "inhibition of hTRPV3 channel current activated by 2-APB", "setting": "hTRPV3", "value": "about 80.8 ± 2.1%"}, {"measurement": "Hill coefficient", "setting": "hTRPV3", "value": 0.50}, {"measurement": "inhibition of TRPA1 current", "setting": "hTRPA1", "value": "no inhibitory effect"}, {"measurement": "effect of mutation on compound-induced inhibition of mTRPV3 currents", "setting": "mTRPV3 V662A", "value": "no obvious effect"}]}
{"smiles": "O=C(/C=C/c1ccc(O)c(O)c1)O[C@@H]1[C@H](O)C[C@@](O)(C(=O)O)C[C@H]1OC(=O)/C=C/c1ccc(O)c(O)c1", "note": "[IAB, isochlorogenic acid B]", "values": [{"measurement": "inhibition of hTRPV3 channel current activated by 2-APB", "setting": "hTRPV3", "value": "~86.4 ± 3.3", "unit": "%"}, {"measurement": "better potency of IAB versus IAA", "setting": "hTRPV3; from hTRPV3 IC50 values", "value": 3, "unit": "fold"}, {"measurement": "Hill coefficient", "setting": "hTRPV3", "value": 0.53}, {"measurement": "inhibition of TRPA1 current", "setting": "hTRPA1", "value": "no inhibitory effect"}, {"measurement": "effect of mutation on compound-induced inhibition of mTRPV3 currents", "setting": "mTRPV3 V662A", "value": "no obvious effect"}]}
